Source: ChEMBL document CHEMBL1125311, “Inhibition of human leukocyte elastase. 4. Selection of a substituted cephalosporin (L-658,758) as a topical aerosol” (J Med Chem, 1992)

Tests used:
[1] = target: T1, Neutrophil elastase (Homo sapiens) (UniProt P08246)
T1 sequence (whole entry): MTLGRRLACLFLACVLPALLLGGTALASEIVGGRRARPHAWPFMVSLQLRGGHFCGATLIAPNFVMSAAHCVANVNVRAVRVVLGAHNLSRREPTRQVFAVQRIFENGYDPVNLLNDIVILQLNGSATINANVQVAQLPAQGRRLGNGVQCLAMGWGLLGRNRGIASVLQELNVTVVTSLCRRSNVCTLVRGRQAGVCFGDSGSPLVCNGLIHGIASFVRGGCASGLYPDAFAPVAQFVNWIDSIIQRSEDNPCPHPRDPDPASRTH

[2] = Half-life value of the compound.; type: ADME
Method in brief: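 Chemical stability: compound dissolved at 1 mg/mL in 0.5 M MOPS, pH 8.0, held at 25 °C in capped vial; aliquots quenched in 2% aqueous TFA and analysed by reverse-phase HPLC over one to two half-lives. Peak areas fit to first-order decay F(t)=A/2^(t/t1/2) to give t1/2.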

Cricetinae gen. sp. [3] = assay: Compound was evaluated in vivo for inhibition of HLE-induced hemorrhage in hamster lung at 100 microg 30 min after administration; type: functional, Cricetulus griseus
Method in brief: (§1)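 Hamster, intratracheal dosing of compound (per animal) 30 min before IT instillation of 50 μg HLE (50 units in Experimental); hemorrhage read 3 h later: lungs lavaged with saline, hemoglobin in lavage measured at 414 nm. Percent inhibition from drug-treated vs vehicle-treated hemorrhage; three animals per dose and time. Titration at 100, 30, 10, 3 μg/animal gives ED50.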

Cricetinae gen. sp. [4] = assay: Compound was evaluated in vivo for inhibition of HLE-induced hemorrhage in hamster lung at 100 microg, 30 min after administration; type: functional, Cricetulus griseus
Method in brief: as §1

Cricetinae gen. sp. [5] = assay: Compound was evaluated in vivo for inhibition of HLE-induced hemorrhage in hamster lung at 200 microg, 2 hr after administration prior to HLE; type: functional, Cricetulus griseus
Method in brief: (§2)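 Hamster duration protocol: 200 μg/animal given intratracheally 60, 120, 180 or 240 min before IT HLE instillation; hemorrhage scored after 3 h as hemoglobin (414 nm) in saline lung lavage, relative to vehicle-treated animals; three animals per point. T50 taken as time at which 50% inhibition is still obtained.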

Cricetinae gen. sp. [6] = assay: Compound was evaluated in vivo for inhibition of HLE-induced hemorrhage in hamster lung at 200 microg 1 hr after administration prior to HLE; type: functional, Cricetulus griseus
Method in brief: as §2

Cricetinae gen. sp. [7] = assay: Compound was evaluated in vivo for inhibition of HLE-induced hemorrhage in hamster lung at 30 ug 30 min after administration prior to HLE; type: functional, Cricetulus griseus
Method in brief: as §1

Cricetinae gen. sp. [8] = assay: Compound was evaluated in vivo for inhibition of HLE-induced hemorrhage in hamster lung at 10 ug 30 min after administration prior to HLE; type: functional, Cricetulus griseus
Method in brief: as §1

Cricetinae gen. sp. [9] = assay: Compound was evaluated in vivo for inhibition of HLE-induced hemorrhage in hamster lung at 100 microg 30 min after administration prior to HLE; type: functional, Cricetulus griseus
Method in brief: as §1

Cricetinae gen. sp. [10] = assay: Compound was evaluated in vivo for inhibition of HLE-induced hemorrhage in hamster lung at 200 microg, 3h after administration prior to HLE; type: functional, Cricetulus griseus
Method in brief: as §2

Cricetinae gen. sp. [11] = assay: Compound was evaluated in vivo for inhibition of HLE-induced hemorrhage in hamster lung at 30microg, 30 min after administration prior to HLE; type: functional, Cricetulus griseus
Method in brief: as §1

Cricetinae gen. sp. [12] = assay: Compound was evaluated in vivo for inhibition of HLE-induced hemorrhage in hamster lung at 100 microg, 30 min after administration prior to HLE; type: functional, Cricetulus griseus
Method in brief: as §1

Cricetinae gen. sp. [13] = assay: Compound was evaluated in vivo for inhibition of HLE-induced hemorrhage in hamster lung at 10microg, 30 min after administration prior to HLE; type: functional, Cricetulus griseus
Method in brief: as §1

Neutrophil elastase = target: T2, Neutrophil elastase (Homo sapiens, UniProt P08246); assay: In vitro inhibitory activity against human leukocyte elastase
T2 sequence (P08246 whole entry): T1 sequence (whole entry)

Cricetinae gen. sp. [14] = assay: Compound was evaluated in vivo for inhibition of HLE-induced hemorrhage in hamster lung at 200 microg 2 hr after administration prior to HLE; type: functional, Cricetulus griseus
Method in brief: as §2

Cricetinae gen. sp. [15] = assay: Compound was evaluated in vivo for inhibition of HLE-induced hemorrhage in hamster lung at 200 microg 3h after administration prior to HLE; type: functional, Cricetulus griseus
Method in brief: as §2

Cricetinae gen. sp. [16] = assay: Compound was evaluated in vivo for inhibition of HLE-induced hemorrhage in hamster lung at 200 microg 4 hr after administration prior to HLE; type: functional, Cricetulus griseus
Method in brief: as §2

Cricetinae gen. sp. [17] = assay: Compound was evaluated in vivo for inhibition of HLE-induced hemorrhage in hamster lung at 200 microg, 1 hr after administration prior to HLE; type: functional, Cricetulus griseus
Method in brief: as §2

CO[C@H]1C(=O)N2C(C(=O)N(C)CC(=O)O)=C(COC(C)=O)C(C)S(=O)(=O)[C@H]12 (some centres undefined)
k obs / 1 [1]: 1400 M⁻¹ s⁻¹
half-life [2]: 8 h

CC[C@H]1C(=O)N2C(C(=O)OCc3ccc(C(=O)O)cc3)=C(COC(C)=O)CS(=O)(=O)[C@H]12
k obs / 1 [1]: 5700 M⁻¹ s⁻¹
half-life [2]: 40 h
Inhibition (Cricetinae gen. sp. [3]): -32%

CO[C@H]1C(=O)N2C(C(=O)N3CCOCC3)=C(COC(C)=O)CS(=O)(=O)[C@H]12
Inhibition (Cricetinae gen. sp. [4]): -21%
k obs / 1 [1]: 35200 M⁻¹ s⁻¹
half-life [2]: 13 h

CO[C@H]1C(=O)N2C(C(=O)N(C)CC(=O)OC(C)(C)C)=C(CSc3nc(=O)c(=O)[nH]n3C)CS(=O)(=O)[C@H]12
Inhibition (Cricetinae gen. sp. [5]): 84%
Inhibition (Cricetinae gen. sp. [6]): 89%
Inhibition (Cricetinae gen. sp. [7]): 94%
Inhibition (Cricetinae gen. sp. [8]): 65%
Inhibition (Cricetinae gen. sp. [9]): 98%
Inhibition (Cricetinae gen. sp. [10]): 38%
k obs / 1 [1]: 19300 M⁻¹ s⁻¹

CO[C@H]1C(=O)N2C(C(=O)N(C)CC(=O)OC(C)(C)C)=C(CSc3nnnn3CC(=O)O)CS(=O)(=O)[C@H]12
Inhibition (Cricetinae gen. sp. [7]): 59%
Inhibition (Cricetinae gen. sp. [8]): 20%
Inhibition (Cricetinae gen. sp. [9]): 91%
k obs / 1 [1]: 20500 M⁻¹ s⁻¹

CO[C@H]1C(=O)N2C(C(=O)N3CCC(C(=O)O)C3)=C(COC(C)=O)CS(=O)(=O)[C@H]12 (some centres undefined)
k obs / 1 [1]: 1900 M⁻¹ s⁻¹

CO[C@H]1C(=O)N2C(C(=O)N3CCC(O)C3)=C(COC(C)=O)CS(=O)(=O)[C@H]12 (some centres undefined)
k obs / 1 [1]: 12000 M⁻¹ s⁻¹

CO[C@H]1C(=O)N2C(C(=O)N(C)CC(=O)O)=C(CSc3nnnn3C)CS(=O)(=O)[C@H]12
k obs / 1 [1]: 600 M⁻¹ s⁻¹

CO[C@H]1C(=O)N2C(C(=O)N(C)CC(=O)O)=C(CSc3ccccn3)CS(=O)(=O)[C@H]12
Inhibition (Cricetinae gen. sp. [11]): 46%
Inhibition (Cricetinae gen. sp. [12]): 76%
Inhibition (Cricetinae gen. sp. [13]): 35%
Ki (Neutrophil elastase): 43 µM

CO[C@H]1C(=O)N2C(C(=O)N(CC(=O)O)Cc3ccccc3)=C(COC(C)=O)CS(=O)(=O)[C@H]12
Inhibition (Cricetinae gen. sp. [11]): 30%
Inhibition (Cricetinae gen. sp. [12]): 42%
Ki (Neutrophil elastase): 6.1 µM

CO[C@H]1C(=O)N2C(C(=O)N(C)CCC(=O)O)=C(COC(C)=O)CS(=O)(=O)[C@H]12
Inhibition (Cricetinae gen. sp. [6]): 80%
Inhibition (Cricetinae gen. sp. [14]): 39%
Inhibition (Cricetinae gen. sp. [15]): -1%
k obs / 1 [1]: 500 M⁻¹ s⁻¹
half-life [2]: 24 h
Inhibition (Cricetinae gen. sp. [16]): 33%

CC[C@H]1C(=O)N2C(C(=O)N(C)CC(=O)O)=C(COC(C)=O)CS(=O)(=O)[C@H]12
k obs / 1 [1]: 30 M⁻¹ s⁻¹
half-life [2]: > 50 h

CC[C@H]1C(=O)N2C(C(=O)N(C)CC(=O)O)=C(COC(=O)c3ccc(C(=O)O)cc3)CS(=O)(=O)[C@H]12
Inhibition (Cricetinae gen. sp. [5]): 59%
Inhibition (Cricetinae gen. sp. [17]): 84%
Inhibition (Cricetinae gen. sp. [10]): 57%
k obs / 1 [1]: 100 M⁻¹ s⁻¹

CO[C@H]1C(=O)N2C(C(=O)N3CCCC3)=C(COC(C)=O)CS(=O)(=O)[C@H]12
k obs / 1 [1]: 27000 M⁻¹ s⁻¹
half-life [2]: 16 h

CO[C@H]1C(=O)N2C(C(=O)N(C)CC(=O)N(C)CCC(=O)O)=C(COC(C)=O)CS(=O)(=O)[C@H]12
Inhibition (Cricetinae gen. sp. [11]): 77%
Inhibition (Cricetinae gen. sp. [12]): 86%
Inhibition (Cricetinae gen. sp. [13]): 35%
k obs / 1 [1]: 700 M⁻¹ s⁻¹

CO[C@H]1C(=O)N2C(C(=O)N(C)Cc3ccccc3)=C(COC(=O)c3ccc(C(=O)O)cc3)CS(=O)(=O)[C@H]12
k obs / 1 [1]: 10000 M⁻¹ s⁻¹

CO[C@H]1C(=O)N2C(C(=O)N(C)Cc3ccc(C(=O)O)cc3)=C(COC(C)=O)CS(=O)(=O)[C@H]12
Inhibition (Cricetinae gen. sp. [4]): 65%
k obs / 1 [1]: 8600 M⁻¹ s⁻¹

CO[C@H]1C(=O)N2C(C(=O)N(C)CCC(=O)O)=C(CSc3nc(=O)c(=O)[nH]n3C)CS(=O)(=O)[C@H]12
Inhibition (Cricetinae gen. sp. [6]): 95%
Inhibition (Cricetinae gen. sp. [14]): 87%
Inhibition (Cricetinae gen. sp. [7]): 74%
Inhibition (Cricetinae gen. sp. [15]): 46%
Inhibition (Cricetinae gen. sp. [8]): 45%
Inhibition (Cricetinae gen. sp. [9]): 96%
k obs / 1 [1]: 1000 M⁻¹ s⁻¹
Inhibition (Cricetinae gen. sp. [16]): -23%

CO[C@H]1C(=O)N2C(C(=O)N3CCC[C@@H]3C(=O)O)=C(COC(C)=O)CS(=O)(=O)[C@H]12
half-life [2]: < 5 h
Ki (Neutrophil elastase): 3.4 µM

CO[C@H]1C(=O)N2C(C(=O)N(C)CC(=O)O)=C(COC(=O)NCc3ccccc3)CS(=O)(=O)[C@H]12
Inhibition (Cricetinae gen. sp. [11]): 93%
Inhibition (Cricetinae gen. sp. [12]): 91%
Inhibition (Cricetinae gen. sp. [13]): 27%
k obs / 1 [1]: 600 M⁻¹ s⁻¹
